ChEMBL document CHEMBL3817726, “Chemically Diverse Group I p21-Activated Kinase (PAK) Inhibitors Impart Acute Cardiovascular Toxicity with a Narrow Therapeutic Window” (J Med Chem, 2016)
Values after ≈ are worked out from the molar mass of the structure shown.

How the values were obtained:
[1] = test system: Plasma; assay: Unbound drug concentration in mouse plasma at 25 mg/kg, po at 0.25 hrs; conditions: in vivo
[2] = molecular target: Serine/threonine-protein kinase PAK 1/PAK 2 (Homo sapiens, UniProt Q13177+Q13153); assay: Inhibition of PAK1/2 in human EBC1 cells assessed as phosphorylation of MEK1 at serine 298 after 2 hrs by HTRF assay; assay type: cell-based
[3] = test system: Mus musculus; assay: Toxicity in mouse assessed as mortality at 12.5 mg/kg, po after 0.25 hrs; assay type: organism-based; conditions: in vivo
[4] = organism: Homo sapiens; assay: Selectivity for human recombinant N-terminal 6-His-tagged PAK1 kinase domain (249 to 545 residues) over LCK (unknown origin)
[5] = Plasma concentration in mouse at 12.5 mg/kg, po at 0.5 hrs; assay type: ADME, organism-based
[6] = Fraction unbound in mouse plasma at 12.5 to 25 mg/kg, po; assay type: ADME, organism-based
[7] = molecular target: Serine/threonine-protein kinase PAK 2 (Homo sapiens, UniProt Q13177); assay: (§1) Inhibition of human recombinant PAK2 assessed as phosphorylation of coumarin labeled FRET peptide substrate at Ser/Thr19 preincubated for 10 mins followed by ATP addition measured after 60 mins by Z'-LYTE assay
[8] = Efflux ratio of permeability across basolateral to apical side over apical to basolateral side in MDCK cells at 10 uM after 60 mins; assay type: ADME, cell-based, Canis lupus familiaris; conditions: dog
[9] = test system: Mus musculus; assay: Toxicity in mouse assessed as mortality at 12.5 mg/kg, po after 0.5 hrs; assay type: organism-based; conditions: in vivo
In short: (§2)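 Mouse tolerability study at multiple oral doses, with lethality and clinical signs monitored after dosing. Plasma drug concentrations were measured, and the minimum unbound concentration linked to adverse effects was compared with the cellular pMEK S298 IC₅₀.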

[10] = Ratio of fCmax associated with acute adverse effect in mouse at 12.5 to 25 mg/kg, po to IC50 for PAK1/2-mediated phosphorylation of MEK1 at serine 298 in human EBC1 cells
In short: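 Mice were dosed at multiple levels, orally or intraperitoneally, and monitored for acute adverse signs. The minimum unbound plasma Cmax associated with adverse effects was converted from total drug concentration and compared with the cellular IC50 for phospho-MEK1 S298 inhibition.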

[11] = Lipophilicity, log D of the compound at pH 7.4; assay type: physicochemical; conditions: buffer
[12] = test system: Mus musculus; assay: Toxicity in mouse assessed as mortality at 25 mg/kg, po after 2 hrs; assay type: organism-based; conditions: in vivo
In short: as §2

[13] = Cmax associated with acute adverse effect in mouse at 12.5 to 25 mg/kg, po; assay type: ADME, organism-based; conditions: in vivo
In short: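 Mouse tolerability studies tested multiple doses, given orally or intraperitoneally. Plasma drug concentrations were measured, including at a 15 min time point. The minimum concentration associated with adverse clinical signs or death was taken as the adverse Cmax and was converted to an unbound value.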

[14] = molecular target: Serine/threonine-protein kinase PAK 1 (Homo sapiens, UniProt Q13153); assay: as §1, with “N-terminal 6-His-tagged PAK1 kinase domain (249 to 545 residues) expressed in Escherichia coli BL21(DE3)” for “PAK2”
[15] = Plasma concentration in mouse at 25 mg/kg, po at 15 mins; assay type: ADME, organism-based
[16] = test system: Mus musculus; assay: fCmax associated with acute adverse effect in mouse at 12.5 to 25 mg/kg, po; assay type: ADME, organism-based; conditions: in vivo
In short: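 Mouse tolerability studies at multiple doses, oral or intraperitoneal. Minimum unbound plasma concentration associated with adverse effects (total Cmax converted to unbound) compared with IC50 for inhibition of MEK1 S298 phosphorylation in cells.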

[17] = Kinetic solubility of the compound at pH 7.4; assay type: physicochemical; conditions: buffer, read-out: Kinetic_solubility
[18] = Apparent permeability across apical to basolateral side in MDCK cells at 10 uM after 60 mins; assay type: ADME, cell-based, Canis lupus familiaris; conditions: dog
[19] = Plasma concentration in mouse at 25 mg/kg, po at 0.25 hrs

Chain of Serine/threonine-protein kinase PAK 1 (Q13153 whole entry, the tested form may be a part): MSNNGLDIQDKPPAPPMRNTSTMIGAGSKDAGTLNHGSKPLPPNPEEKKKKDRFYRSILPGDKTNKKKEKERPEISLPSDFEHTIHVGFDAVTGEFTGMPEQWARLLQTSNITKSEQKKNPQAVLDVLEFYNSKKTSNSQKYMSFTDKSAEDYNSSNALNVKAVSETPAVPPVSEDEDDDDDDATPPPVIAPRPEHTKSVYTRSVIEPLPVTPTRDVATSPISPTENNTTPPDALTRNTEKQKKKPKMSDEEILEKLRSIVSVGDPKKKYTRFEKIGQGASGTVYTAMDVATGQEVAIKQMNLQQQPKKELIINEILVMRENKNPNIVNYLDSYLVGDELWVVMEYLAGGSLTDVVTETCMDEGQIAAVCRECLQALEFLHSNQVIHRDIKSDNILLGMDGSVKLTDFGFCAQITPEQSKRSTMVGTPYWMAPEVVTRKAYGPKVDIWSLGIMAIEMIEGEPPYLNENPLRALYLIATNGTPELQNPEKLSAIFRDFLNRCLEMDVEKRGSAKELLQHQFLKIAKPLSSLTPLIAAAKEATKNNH
Chain of Serine/threonine-protein kinase PAK 2 (Q13177 whole entry): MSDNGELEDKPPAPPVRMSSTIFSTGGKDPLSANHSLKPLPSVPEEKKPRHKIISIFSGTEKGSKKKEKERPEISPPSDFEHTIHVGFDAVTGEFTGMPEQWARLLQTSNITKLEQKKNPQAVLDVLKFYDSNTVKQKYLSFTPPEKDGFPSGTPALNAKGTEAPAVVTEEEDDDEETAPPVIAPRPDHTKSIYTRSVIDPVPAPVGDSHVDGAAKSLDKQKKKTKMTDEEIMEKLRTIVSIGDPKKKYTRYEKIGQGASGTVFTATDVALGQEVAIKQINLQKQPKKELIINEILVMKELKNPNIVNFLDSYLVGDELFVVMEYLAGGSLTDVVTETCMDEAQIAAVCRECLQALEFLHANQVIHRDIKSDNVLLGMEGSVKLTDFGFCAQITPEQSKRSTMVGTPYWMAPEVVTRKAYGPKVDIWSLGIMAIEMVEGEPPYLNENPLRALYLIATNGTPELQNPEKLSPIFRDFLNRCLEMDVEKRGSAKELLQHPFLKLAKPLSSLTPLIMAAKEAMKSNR

CNc1ncc2cc(-c3ccc(-n4cccc(C)c4=O)cc3Cl)c(=O)n(CCC3(F)CN(C)C3)c2n1
Cp(f) [1]: 0.088 µM
IC50 [2]: 33 nM
Activity [3]: Toxic
Selectivity ratio [4]: 57
concentration at 0.5 h [5]: 1.89 µM
fraction unbound [6]: 0.032
Ki [7]: 2 nM
efflux ratio at 1 h, 10 µM [8]: 2
Activity [9]: Toxic
Ratio [10]: 1
logD [11]: 1.8
Activity [12]: Toxic
Cmax [13]: 2.8 µM
Ki [14]: 0.95 nM
concentration at 0.25 h [15]: 2.8 µM
fCmax [16]: 0.088 µM
solubility kinetic [17]: 117 µM (≈ 59.6 µg/mL)
Papp A→B at 1 h, 10 µM [18]: 69 nm/s
concentration at 0.25 h [19]: 2.24 µM
